In the array DNA melting data of Ke et al. (doi:10.1101/2024.01.08.574731):

What was measured:
[1] = folding enthalpy; higher = less favourable; fluorescence melt of hairpins on a sequencing array, two-state fit; details: sodium 0.088 M
Summary of the method: (§1)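 With Cy3 and quencher oligos annealed, library hairpins on a sequenced MiSeq flow cell were imaged for Cy3 fluorescence in 50 mM Na-HEPES pH 8.0, 25 mM NaCl, in 2.5 °C steps up to 60 °C. Melting temperature and folding enthalpy were derived from bootstrapped two-state fits of signals normalised to pre-quench Cy3 and to control constructs. Four replicates were combined by inverse variance, with fitted temperatures raised by 9.35 °C to match UV melts.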

[2] = melting temperature; fluorescence melt of hairpins on a sequencing array, two-state fit, raised by 9.35 °C to match UV melts; details: sodium 0.088 M
Summary of the method: as §1

Row | Sequence | folding enthalpy [1] | Tm [2]
1 | GTATGCGGAAACGCATGC (.(((((....))))).) | -21.2 kcal/mol | 55.5 °C
2 | GATCAATTTCTTGATC ((((((....)))))) | -39.3 kcal/mol | 43.3 °C
3 | GTTATTGGAAACAGTAAC ((((.((....)).)))) | -27.5 kcal/mol | 33.4 °C
4 | GCGGTGCGAAAGCTTCGC (((..((....))..))) | -16.4 kcal/mol | 58.2 °C
5 | GCTGCGCGAAAGCGGGGC ((..(((....)))..)) | -26.9 kcal/mol | 63.1 °C
6 | GATCACTCATGTGATC ((((((....)))))) | -40.5 kcal/mol | 57 °C
7 | GCATCTGCGAAAGCATGC (((..(((....)))))) | -14.4 kcal/mol | 39.8 °C
8 | GAAATGGGAAACCATTTC (((((((....))))))) | -37.5 kcal/mol | 53.9 °C
9 | GGTCTAGAAATAGACC ((((((....)))))) | -38.1 kcal/mol | 51.8 °C
10 | GAAGTGGGAAACCATTTC (((.(((....))).))) | -30.7 kcal/mol | 36.6 °C
11 | GCTCCGCGAAAGCTGTGC ((.(.((....)).).)) | -14.9 kcal/mol | 41.2 °C
12 | GCGTTGGGAAACTGACGC ((((..(....)..)))) | -35.3 kcal/mol | 49.7 °C
13 | GACGTACCGAAAGGTGTC (((..(((....)))))) | -22.4 kcal/mol | 41.9 °C
14 | CGTGCGGAAACGCTCACG ((((((....)))..))) | -18.3 kcal/mol | 39.9 °C
15 | GTTACGGGAAACCATAAC ((((.((....)).)))) | -15.6 kcal/mol | 30 °C
16 | GGAAGCGAAAGCTCCTCC ((((((....)))..))) | -16.8 kcal/mol | 51.3 °C
17 | GTTATGGCGAAAGCCAAC (((..(((....)))))) | -8.21 kcal/mol | 29.5 °C
18 | GGATTAGAAATAATCC ((((((....)))))) | -29.3 kcal/mol | 42.8 °C
19 | GGGGTAGGAAACTACCTC (.(((((....))))).) | -20 kcal/mol | 48 °C
20 | GATCGTATGGACGATC ((((((....)))))) | -27 kcal/mol | 56.5 °C
21 | GATCCAGCACTGGATC ((((((....)))))) | -37.6 kcal/mol | 56 °C
22 | GATCCTGTCAAGGATC ((((((....)))))) | -42.7 kcal/mol | 64.9 °C
23 | GATCGAGTGGTCGATC ((((((....)))))) | -8.38 kcal/mol | 53.9 °C

Row | Sequence | folding enthalpy [1] | Tm [2]
24 | GGTGGCGGAAACGTCGCC ((.(.((....)).).)) | -39.9 kcal/mol | 54.2 °C
25 | GTGTACGGAAACGCACAC ((((.((....)).)))) | -38.1 kcal/mol | 49.1 °C
26 | GGCACCGAAAGGTCGCC ((((((....))).))) | -35.6 kcal/mol | 59.4 °C
27 | GATCGCCCGGCGATC ((((((...)))))) | -40.9 kcal/mol | 68.5 °C
28 | GTTGATGGAAACGTCAAC (((((.(....).))))) | -42.9 kcal/mol | 47.1 °C
29 | GTCCTACGAAAGTACGAC (((.(((....))).))) | -24.9 kcal/mol | 35.2 °C
30 | GTGCATCCGAAAGGACAC (((..(((....)))))) | -11.7 kcal/mol | 38.2 °C
31 | GGTCTCCGAAAGGATACC (((.(((....))).))) | -26.8 kcal/mol | 48.1 °C
32 | GATCACTTGTGTGATC ((((((....)))))) | -40.4 kcal/mol | 56.1 °C
33 | GTTGCCCGAAAGGGAAC (((.(((....)))))) | -15.6 kcal/mol | 47.6 °C
34 | GCGAAAGGAAACTCTCGC ((((.((....)).)))) | -28.1 kcal/mol | 38.3 °C
35 | GATCCTGTAAAGGATC ((((((....)))))) | -39.6 kcal/mol | 60.5 °C
36 | GGGCACGAAAGTGTTCCC ((((((....)))..))) | -17.7 kcal/mol | 46.1 °C
37 | GTACATGGAAACATGTGC (.(((((....))))).) | -22.7 kcal/mol | 48.6 °C
38 | GATGGAGCGAAAGCTATC (((..(((....)))))) | -10.5 kcal/mol | 30.2 °C
39 | GCATAGCGAAAGCGAGGC ((.(.((....)).).)) | -13.3 kcal/mol | 54.4 °C
40 | GGTGATGGAAACGTTACC (((.(.(....).).))) | -19.2 kcal/mol | 30.4 °C
41 | GTCTCTACGAAAGTAGAC (((..(((....)))))) | -11.2 kcal/mol | 33.2 °C
42 | GCCGCGCGAAAGCGTTGC ((..(((....)))..)) | -14.6 kcal/mol | 44.1 °C
43 | GCGTGGCGAAAGCCCGGC ((..(((....)))..)) | -14.9 kcal/mol | 57.8 °C
44 | GCGATGGGAAACCACCGC (((.(((....))).))) | -48.5 kcal/mol | 51.1 °C
45 | GTTCGCGGAAACGTGGAC ((.(.((....)).).)) | -26.9 kcal/mol | 44.8 °C
46 | GGATACGAAAGTAGCTCC ((((((....)))..))) | -12.7 kcal/mol | 37.1 °C

Row | Sequence | folding enthalpy [1] | Tm [2]
47 | GACGAGGGAAACCTCATC ((.((((....)))).)) | -20.3 kcal/mol | 31.2 °C
48 | GCCTTCGAAAGAAAGGC ((((((....))).))) | -30.3 kcal/mol | 54 °C
49 | GCTGGGCGAAAGCCAGC (((.(((....)))))) | -22.4 kcal/mol | 68.5 °C
50 | GCTACCGAAAGGTTTAGC ((((((....)))..))) | -17.6 kcal/mol | 38.5 °C
51 | GTCATAGGAAACTATGAC (((((((....))))))) | -39.3 kcal/mol | 55.9 °C
52 | GTATATCGAAAGATGTAC (((.(((....))).))) | -31.9 kcal/mol | 44.5 °C
53 | GCTTCGCGAAAGCCATGC ((.(.((....)).).)) | -9.05 kcal/mol | 34.6 °C
54 | GAGTCAGGAAACTGACTC (((((((....))))))) | -37 kcal/mol | 62.6 °C
55 | GCCTGGTCGAAAGACGGC (((..(((....)))))) | -25.3 kcal/mol | 52.2 °C
56 | GGTGTCGAAAGACTCACC ((((((....)))..))) | -17.6 kcal/mol | 39.1 °C
57 | GGTGTTGGAAACAATACC (((.(((....))).))) | -39.7 kcal/mol | 47.4 °C
58 | GATCTGCGTCAGATC ((((((...)))))) | -29.4 kcal/mol | 49.6 °C
59 | GCCCATTCGAAAGAAGGC (((..(((....)))))) | -15.8 kcal/mol | 33 °C
60 | GCTCTCGAAAGAGTTAGC ((((((....)))..))) | -21.8 kcal/mol | 35.3 °C
61 | GCTATGCGAAAGCAAGC (((.(((....)))))) | -17.5 kcal/mol | 51.7 °C
62 | GCGTAGCGAAAGCTATGC ((.((((....)))).)) | -18 kcal/mol | 62.4 °C
63 | GCGACGCGAAAGCAACGC (((..((....))..))) | -16.8 kcal/mol | 54.2 °C
64 | GATCAAGCCATTGATC ((((((....)))))) | -48.9 kcal/mol | 50.5 °C
65 | GTCTCAGCGAAAGCTGAC (((..(((....)))))) | -8.27 kcal/mol | 36.2 °C
66 | GATCAACGATTGATC ((((((...)))))) | -19.8 kcal/mol | 36.3 °C
67 | GCATCAGGAAACTGACGC ((.((((....)))).)) | -30 kcal/mol | 44.5 °C
68 | GTGTTCGAAAGAAAGCAC ((((((....)))..))) | -12.8 kcal/mol | 27.5 °C
69 | GCTTAGAAATAAGC (((((....))))) | -18 kcal/mol | 40.5 °C

Row | Sequence | folding enthalpy [1] | Tm [2]
70 | GTCCCAACGAAAGTTGAC (((..(((....)))))) | -9.31 kcal/mol | 25 °C
71 | GATCGGACAGCCGATC ((((((....)))))) | -36.9 kcal/mol | 52.4 °C
72 | GGCCAGCGAAAGCTCGCC (((.(((....))).))) | -38.9 kcal/mol | 53.4 °C
73 | GCTGAGCGAAAGCCGAGC (((..((....))..))) | -17.2 kcal/mol | 48.7 °C
74 | GCTTTATCGAAAGATAGC (((..(((....)))))) | -12.2 kcal/mol | 31.6 °C
75 | GACAGCGAAAGCTGGGTC ((((((....)))..))) | -12.4 kcal/mol | 62 °C
76 | GCTTACGAAAGTACAGC ((((((....))).))) | -23.4 kcal/mol | 41.4 °C
77 | GCTACGGGAAACCATAGC ((((.((....)).)))) | -31 kcal/mol | 39.4 °C
78 | GGTACGGGAAACTGTACC (((((.(....).))))) | -34.3 kcal/mol | 50.9 °C
79 | GATCACTGCAGTGATC ((((((....)))))) | -44.7 kcal/mol | 61.7 °C
80 | GTGTACGAAAGTAGCCAC ((((((....)))..))) | -14.2 kcal/mol | 31.9 °C
81 | GGTTCGGGAAACCGGACC (((.(((....))).))) | -39.5 kcal/mol | 58.3 °C
82 | CATTTGAAAAAATG (((((....))))) | -11.1 kcal/mol | 32.1 °C
83 | GTCGATCGAAAGATGAC (((.(((....)))))) | -26.9 kcal/mol | 43.7 °C
84 | GAGGGTGAAAACCCTC ((((((....)))))) | -32.4 kcal/mol | 64.2 °C
85 | GAACGCGAAAGCGTCTTC ((((((....)))..))) | -21.6 kcal/mol | 62.6 °C
86 | GGCACCGGAAACGGCACC ((..(((....)))..)) | -15.8 kcal/mol | 30.9 °C
87 | GTTCAGAAATGAAC (((((....))))) | -21.2 kcal/mol | 41.8 °C
88 | GCACGGCGAAAGCTTTGC (((..((....))..))) | -22.6 kcal/mol | 38.3 °C
89 | GATCCGGATACGGATC ((((((....)))))) | -38.8 kcal/mol | 67.9 °C
90 | GCTACCGAAAGGTATAGC ((((((....)))..))) | -18.2 kcal/mol | 44.4 °C
91 | GTCTGGCGAAAGCCTGAC (((.(((....))).))) | -26.8 kcal/mol | 62 °C
92 | GAGGGTGGAAACGTCCTC ((((..(....)..)))) | -23.9 kcal/mol | 35.1 °C
